Assay results published in ChEMBL document CHEMBL1131298 (J Med Chem, 1998).

Key:
[1] = Cytotoxicity was evaluated against LS174T-stCPG2(Q)3-expressing cell clone; format: functional; details: Homo sapiens
In short: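 LS174T colon cells stably transfected with surface-tethered mutant CPG2 (stCPG2(Q)3) plasmid; 2 × 10^6 cells seeded, confluent at 48 h. Compound added from DMSO stock in full medium, a similar dose re-added after 1 h, then 20 h more. Cells reseeded in quadruplicate at ~2 × 10^3/well, grown to control confluence; sulforhodamine-B at 590 nm, IC50 by interpolation.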

[2] = Kinetic parameter (half-life prodrug/drug) was evaluated; format: ADME
In short: (§1)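 10 mM stocks diluted 100-fold to 100 µM in CPG2 assay buffer (100 mM Tris-HCl pH 7.3, 260 µM ZnCl2) at 37 °C. Remaining starting material followed by isocratic C18 HPLC in 10 mM ammonium acetate pH 5.0/methanol, UV at compound-specific wavelength, via repeat injections every 7.5 min or fresh-vial injections every 1 min.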

[3] = Kinetic parameter(rate of catalysis) was evaluated; format: ADME
[4] = Kinetic parameter (half-life) was evaluated; NA ='Not applicable'; format: ADME; in short: as §1

Row | Structure (SMILES) | IC50 [1] | T1/2 [2] | k cat [3] | T1/2 [4]
1 | CS(=O)(=O)OCCN(CCCl)c1ccc(C(=O)O)cc1 | 27.8 µM |  |  | 
2 | Nc1ccc(N(CCF)CCF)cc1 | 121 µM |  |  | 
3 | O=C(O)CC[C@H](NC(=O)Nc1ccc(COC(=O)Nc2ccc(N(CCF)CCF)cc2)cc1)C(=O)O | 184 µM | 0.4 min | 50 s⁻¹ | 
4 | O=C(O)CC[C@H](NC(=O)Oc1ccc(COC(=O)Nc2ccc(N(CCF)CCF)cc2)cc1)C(=O)O | 257 µM |  | 50 s⁻¹ | Not Active
5 | O=C(O)CC[C@H](NC(=O)Nc1ccc(CO)cc1)C(=O)O |  |  | 65.4 s⁻¹ | 
6 | Oc1ccc(N(CCF)CCF)cc1 | 323 µM |  |  | Not Active
7 | O=C(O)CC[C@H](NC(=O)Oc1ccc(COC(=O)Oc2ccc(N(CCF)CCF)cc2)cc1)C(=O)O | 128 µM |  | < 10 s⁻¹ | Not Active
8 | O=C(O)CC[C@H](NC(=O)Oc1ccc(COC(=O)Oc2ccc(N(CCCl)CCCl)cc2)cc1)C(=O)O | 0.42 µM | 13.7 min | < 10 s⁻¹ | 
9 | O=C(O)CC[C@H](NC(=O)Nc1ccc(COC(=O)Oc2ccc(N(CCF)CCF)cc2)cc1)C(=O)O | 264 µM | < 10 min |  | 
10 | O=C(O)CC[C@H](NC(=O)Nc1ccc(COC(=O)Oc2ccc(N(CCCl)CCCl)cc2)cc1)C(=O)O | 0.48 µM | 0.3 min | < 10 s⁻¹ | 
11 | O=C(O)CC[C@H](NC(=O)Nc1ccc(COC(=O)Nc2ccc(N(CCCl)CCCl)cc2)cc1)C(=O)O | 0.46 µM | 7.6 min | 50 s⁻¹ | 
12 | O=C(O)CC[C@H](NC(=O)Oc1ccc(COC(=O)Nc2ccc(N(CCCl)CCCl)cc2)cc1)C(=O)O | 0.62 µM | 8.1 min | < 10 s⁻¹ | 
13 | O=C(O)CC[C@H](NC(=O)Oc1ccc(CO)cc1)C(=O)O |  |  | 140 s⁻¹ | Not Active
